Test results: ChEMBL document CHEMBL4334464, “From Phenylthiazoles to Phenylpyrazoles: Broadening the Antibacterial Spectrum toward Carbapenem-Resistant Bacteria” (J Med Chem, 2019)
The source made the active and inactive calls. The calls are words filed in the database; no cut-off is given here.

Experiments:
[1] = tested on: Staphylococcus aureus; experiment: Antibacterial activity against methicillin-resistant Staphylococcus aureus NRS123-USA400 clinical isolates over 14 serial passages by broth microdilution assay; format: functional, organism-based
In short: (§1)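 MRSA USA400 was serially passaged over a 14-day period in the presence of each compound or control antibiotic. MIC was determined by broth microdilution after each passage. A four-fold rise in MIC was taken as a sign of resistance.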

[2] = Stability in human liver microsomes assessed as compound remaining measured immediately in presence of NADPH by LC/MS/MS analysis; format: ADME, Microsome; settings: read-out: Stability
In short: (§2)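 Two independent runs (1st and 2nd) were done at each time point, and the mean percent remaining is reported. Incubations were run both with and without NADPH. Half-life and intrinsic clearance (Clint) were derived from the time-course data.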

[3] = Stability in human liver microsomes assessed as compound remaining incubated for 15 mins in presence of NADPH by LC/MS/MS analysis; format: ADME, Microsome; settings: read-out: Stability; in short: as §2
[4] = Stability in human liver microsomes assessed as compound remaining incubated for 30 mins in presence of NADPH by LC/MS/MS analysis; format: ADME, Microsome; settings: read-out: Stability; in short: as §2
[5] = Stability in human liver microsomes assessed as compound remaining incubated for 45 mins in presence of NADPH by LC/MS/MS analysis; format: ADME, Microsome; settings: read-out: Stability; in short: as §2
[6] = Stability in human liver microsomes assessed as compound remaining incubated for 60 mins in presence of NADPH by LC/MS/MS analysis; format: ADME, Microsome; settings: read-out: Stability; in short: as §2
[7] = Stability in human liver microsomes assessed as compound remaining measured immediately in absence of NADPH by LC/MS/MS analysis; format: ADME, Microsome; settings: read-out: Stability; in short: as §2
[8] = Stability in human liver microsomes assessed as compound remaining incubated for 15 mins in absence of NADPH by LC/MS/MS analysis; format: ADME, Microsome; settings: read-out: Stability
[9] = Stability in human liver microsomes assessed as compound remaining incubated for 30 mins in absence of NADPH by LC/MS/MS analysis; format: ADME, Microsome; settings: read-out: Stability; in short: as §2
[10] = Stability in human liver microsomes assessed as compound remaining incubated for 45 mins in absence of NADPH by LC/MS/MS analysis; format: ADME, Microsome; settings: read-out: Stability; in short: as §2
[11] = Stability in human liver microsomes assessed as compound remaining incubated for 60 mins in absence of NADPH by LC/MS/MS analysis; format: ADME, Microsome; settings: read-out: Stability; in short: as §2
[12] = Half life in human liver microsomes in presence of NADPH by LC/MS/MS analysis; format: ADME, Microsome
[13] = Half life in human liver microsomes in absence of NADPH by LC/MS/MS analysis; format: ADME, Microsome
[14] = Intrinsic clearance in human liver microsomes in presence of NADPH by LC/MS/MS analysis; format: ADME, Microsome; settings: read-out: CLH
[15] = Intrinsic clearance in human liver microsomes in absence of NADPH by LC/MS/MS analysis; format: ADME, Microsome; settings: read-out: CLH
[16] = Apparent permeability across apical to basolateral side in human Caco2 cells after 2 hrs by LC/MS/MS analysis; format: ADME, cell-based; settings: Caco-2
[17] = Apparent permeability across basolateral to apical side in human Caco2 cells after 2 hrs by LC/MS/MS analysis; format: ADME, cell-based; settings: Caco-2
[18] = Efflux ratio of apparent permeability across basolateral to apical side over apical to basolateral side in human Caco2 cells after 2 hrs by LC/MS/MS analysis; format: ADME, cell-based; settings: Caco-2
[19] = Half life in Sprague-Dawley rat at 5 mg/kg, iv administered as bolus dose measured over 12 hrs by LC-MS/MS analysis; format: ADME, organism-based; settings: in vivo
[20] = Clearance in Sprague-Dawley rat at 5 mg/kg, iv administered as bolus dose measured over 12 hrs by LC-MS/MS analysis; format: ADME, organism-based; settings: in vivo
[21] = tested on: Staphylococcus aureus; experiment: Potency index, ratio of compound effect to vancomycin effect for antibiofilm activity against methicillin-resistant Staphylococcus aureus NRS384-USA300 clinical isolates at 0.5 times MIC; format: functional
[22] = tested on: Staphylococcus aureus; experiment: Antibacterial activity against methicillin-resistant Staphylococcus aureus NRS123-USA400 clinical isolates assessed as ratio of MIC after and before 8 serial passages by broth microdilution assay; format: functional; in short: as §1
[23] = tested on: Staphylococcus aureus; experiment: Antibacterial activity against methicillin-resistant Staphylococcus aureus NRS123-USA400 clinical isolates assessed as ratio of MIC after and before 14 serial passages by broth microdilution assay; format: functional; in short: as §1
[24] = tested on: Staphylococcus aureus; experiment: Antibacterial activity against methicillin-resistant Staphylococcus aureus NRS123-USA400 clinical isolates assessed as ratio of MIC after and before 10 serial passages by broth microdilution assay; format: functional; in short: as §1

C/C(=N\NC(=N)N)c1cnn(-c2ccc(C#CC3CCCC3)cc2)c1C
Activity [1]: Active
remaining at 0 min [2]: 100%
remaining at 0.25 h [3]: 93%
remaining at 0.5 h [4]: 92%
remaining at 0.75 h [5]: 81%
remaining at 1 h [6]: 82%
remaining at 0 min [7]: 100%
remaining at 0.25 h [8]: 99%
remaining at 0.5 h [9]: 99%
remaining at 0.75 h [10]: 99%
remaining at 1 h [11]: 91%
half-life [12]: 3.23 h
half-life [13]: 8.42 h
microsomal CLint [14]: 35.8 µL/min/mg
microsomal CLint [15]: < 116 µL/min/mg
Papp A→B at 2 h [16]: 0.01 ×10⁻⁶ cm/s
Papp B→A at 2 h [17]: 0.01 ×10⁻⁶ cm/s
efflux ratio at 2 h [18]: 1
half-life [19]: 10.5 h
clearance [20]: 16.7 mL/min
Ratio [21]: 2

C/C(=N\NC1=NCCN1)c1cnn(-c2ccc(C#CC3CCCC3)cc2)c1C
Ratio [22]: 1
Ratio [23]: 2
remaining at 0 min [2]: 100%
remaining at 0.25 h [3]: 99%
remaining at 0.5 h [4]: 92%
remaining at 0.75 h [5]: 79%
remaining at 1 h [6]: 79%
remaining at 0 min [7]: 100%
remaining at 0.25 h [8]: 98%
remaining at 0.5 h [9]: 97%
remaining at 0.75 h [10]: 97%
remaining at 1 h [11]: 97%
half-life [12]: 2.55 h
half-life [13]: 20.3 h
microsomal CLint [14]: 42.3 µL/min/mg
microsomal CLint [15]: < 116 µL/min/mg
Papp A→B at 2 h [16]: 0.1 ×10⁻⁶ cm/s
Papp B→A at 2 h [17]: 0.15 ×10⁻⁶ cm/s
efflux ratio at 2 h [18]: 1.5

C/C(=N\NC(=N)N)c1cnn(-c2ccc(C#Cc3ccccc3)cc2)c1C
Ratio [24]: 1
